According to ChEMBL document CHEMBL1921791, “Arylsulfonamidopiperidone derivatives as a novel class of factor Xa inhibitors” (Bioorg Med Chem Lett, 2011):

Assays:
[1] = Permeability from apical to basolateral side of human Caco2 cells at 3 uM; format: ADME, cell-based; conditions: Caco-2, read-out: permeability
Method in brief: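 Caco-2 monolayers: apical-to-basolateral permeability was measured at pH 6.5 and reported in nm/s.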

[2] = Half life in human liver microsomes at 0.5 uM at pH 7.4 in presence of NADPH; format: ADME, Microsome
Method in brief: (§1)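 Liver microsomal stability was measured with 0.5 µM compound and 1.0 mg/mL microsomal protein, in 1.0 mM NADPH, 100 mM NaPi and 5.0 mM MgCl₂, at pH 7.4 and 37 °C. Half-life was determined.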

[3] = Half life in rat liver microsomes at 0.5 uM at pH 7.4 in presence of NADPH; format: ADME, Microsome; method in brief: as §1
[4] = Half life in mouse liver microsomes at 0.5 uM at pH 7.4 in presence of NADPH; format: ADME, Microsome; method in brief: as §1
[5] = Half life in dog liver microsomes at 0.5 uM at pH 7.4 in presence of NADPH; format: ADME, Canis lupus familiaris, Microsome; method in brief: as §1
[6] = Half life in cynomolgus monkey liver microsomes at 0.5 uM at pH 7.4 in presence of NADPH; format: ADME, Macaca fascicularis, Microsome; method in brief: as §1

Compound	Papp A→B at 3 µM [1]	half-life at 0.5 µM [2]	half-life at 0.5 µM [3]	half-life at 0.5 µM [4]	half-life at 0.5 µM [5]	half-life at 0.5 µM [6]
O=C(CN1CCC[C@H](NS(=O)(=O)c2ccc3cc(Cl)ccc3c2)C1=O)N1CC2CNCC(C2)C1	< 1.5 ×10⁻⁶ cm/s					
O=C(CN1CCC[C@H](NS(=O)(=O)c2ccc3cc(Cl)ccc3c2)C1=O)N1C[C@@H]2C[C@H](C1)c1cccc(=O)n1C2	2.5 ×10⁻⁶ cm/s	< 2 min	< 2 min	< 2 min	< 2 min	< 2 min
CC(=O)N1CC2CC(C1)CN(C(=O)CN1CCC[C@H](NS(=O)(=O)c3ccc4cc(Cl)ccc4c3)C1=O)C2	7.3 ×10⁻⁶ cm/s	< 2 min	< 2 min	< 2 min	< 2 min	< 2 min
NC(=O)N1CC2CC(C1)CN(C(=O)CN1CCC[C@H](NS(=O)(=O)c3ccc4cc(Cl)ccc4c3)C1=O)C2	< 1.5 ×10⁻⁶ cm/s					
NC(=O)C(=O)N1CC2CC(CN(C(=O)CN3CCC[C@H](NS(=O)(=O)c4ccc5cc(Cl)ccc5c4)C3=O)C2)C1	< 1.5 ×10⁻⁶ cm/s					
CS(=O)(=O)N1CC2CC(CN(C(=O)CN3CCC[C@H](NS(=O)(=O)c4ccc5cc(Cl)ccc5c4)C3=O)C2)C1	< 1.5 ×10⁻⁶ cm/s					
O=C(CN1CCC[C@H](NS(=O)(=O)c2ccc3cc(Cl)ccc3c2)C1=O)N1CC2CC(C1)CN(C(=O)C1CCNCC1)C2	< 1.5 ×10⁻⁶ cm/s					
Nc1[nH]ncc1C(=O)N1CC2CC(CN(C(=O)CN3CCC[C@H](NS(=O)(=O)c4ccc5cc(Cl)ccc5c4)C3=O)C2)C1	< 1.5 ×10⁻⁶ cm/s					
